Data set [1] is described as follows: Antagonist activity at human calcium receptor expressed in HEK293 cells assessed as inhibition of extracellular calcium-induced release of intracellular calcium strores into cytosol by FLIPR assay. It counts as functional, cell-based. For orientation: Calcium flux is commonly read through the fluorescence of an indicator in the cells.
Data set [2] in a line: Cmax in Sprague-Dawley rat at 1 mg/kg, iv. Further details: dose 1 mg/kg, route intravenous. Conditions: in vivo. The format is ADME, organism-based. Summed up: (§1)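 Male Sprague-Dawley rats, n = 2–5. iv dosing in glycerol formal containing 2% DMSO; po dosing as a spray dried dispersion. Plasma compound levels followed for PK parameters.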
A short description of data set [3]: Cmax in Sprague-Dawley rat at 10 mg/kg, po. Conditions: in vivo. The format is ADME, organism-based. Also on record: dose 10 mg/kg, route oral. In short, it runs like this: as §1
Data set [4] can be described thus: Tmax in Sprague-Dawley rat at 1 mg/kg, iv. It counts as ADME, organism-based. Also on record: dose 1 mg/kg, route intravenous. Conditions: in vivo. In short, it runs like this: as §1
The nature of data set [5]: Plasma clearance in Sprague-Dawley rat at 1 mg/kg, iv. The format is ADME, organism-based. Also on record: dose 1 mg/kg, route intravenous. In short, it runs like this: as §1
The nature of data set [6]: (§2) Volume of distribution at steady state in Sprague-Dawley rat at 1 mg/kg, iv. The format is ADME, organism-based. Conditions: Sprague-Dawley, in vivo, read-out: Vdss. Further details: dose 1 mg/kg, route intravenous. Summed up: as §1
Data set [7] is described as follows: (§3) Terminal half life in Sprague-Dawley rat at 1 mg/kg, iv. Particulars: Sprague-Dawley, in vivo, read-out: beta t1/2 (converted). Also on record: dose 1 mg/kg, route intravenous. It counts as ADME, organism-based. Summed up:
as §1

The species entered for data set [8] is Rattus norvegicus. In words: Ratio of AUC for 1-aminobenzotriazole led P450 inactivator pretreated Sprague-Dawley rat to AUC for normal Sprague-Dawley rat. It counts as ADME, organism-based. Particulars: in vivo.
The nature of data set [9]: AUC in Sprague-Dawley rat at 1 mg/kg, iv. The format is ADME, organism-based. Further details: dose 1 mg/kg, route intravenous. Conditions: plasma. Summed up:
as §1

A short description of data set [10]: Plasma clearance in 1-aminobenzotriazole led P450 inactivator pretreated Sprague-Dawley rat at 1 mg/kg, iv. Further details: dose 1 mg/kg, route intravenous. The format is ADME, organism-based.
Data set [11] concerns Rattus norvegicus. Description: Induction of bone formation in Sprague-Dawley rat assessed as stimulation of PTH level in plasma at 1 mg/kg, iv after 2 mins by ELISA. The format is functional. Summed up: (§4)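 Male Sprague-Dawley rats, n = 5/6, given a single iv or po dose. Plasma PTH 1-84 measured by an ELISA specific for full-length rat PTH 1-84. Earliest sampling at ~2 min; comparison against baseline in vehicle-treated animals.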
In general terms: An ELISA detects its analyte on a solid surface through an enzyme-linked reagent.

The test system of data set [12] is Rattus norvegicus. Description: Induction of bone formation in Sprague-Dawley rat assessed as stimulation of PTH level in plasma at dose 10 mg/kg, po by ELISA. It counts as functional. In short, it runs like this: as §4
The test system of data set [13] is Rattus norvegicus. Description: Induction of bone formation in Sprague-Dawley rat assessed as transient stimulation of PTH level in plasma at dose 10 mg/kg, po on day 1 by ELISA. The format is functional, organism-based. Further details: dose 10 mg/kg.
Data set [14] concerns Rattus norvegicus. In words: Induction of bone formation in Sprague-Dawley rat assessed as transient stimulation of PTH level in plasma at dose 10 mg/kg, po administered for 5 days measured on day 5 by ELISA. Further details: dose 10 mg/kg. It counts as functional, organism-based.
In data set [15] the test system is Rattus norvegicus. Description: Induction of bone formation in Sprague-Dawley rat assessed as sustained elevation of PTH level in plasma at dose 10 mg/kg, po administered for 5 days measured on day 5 by ELISA. It counts as functional, organism-based. Further details: dose 10 mg/kg.
For data set [16], the species on record is Rattus norvegicus. In words: Ratio of half life for 1-aminobenzotriazole led P450 inactivator pretreated Sprague-Dawley rat to half life for normal Sprague-Dawley rat. The format is ADME, organism-based. Conditions: in vivo.
Data set [17] deals with Rattus norvegicus. Description: Induction of bone formation in Sprague-Dawley rat assessed as stimulation of PTH level in plasma at 1 mg/kg, iv after 2 mins relative by ELISA to basal level. It counts as functional. In short, it runs like this: as §4
Data set [18] deals with Voltage-gated inwardly rectifying potassium channel KCNH2 (Homo sapiens, UniProt Q12809). In words: Inhibition of human ERG.
Voltage-gated inwardly rectifying potassium channel KCNH2, sequence (Q12809 whole entry): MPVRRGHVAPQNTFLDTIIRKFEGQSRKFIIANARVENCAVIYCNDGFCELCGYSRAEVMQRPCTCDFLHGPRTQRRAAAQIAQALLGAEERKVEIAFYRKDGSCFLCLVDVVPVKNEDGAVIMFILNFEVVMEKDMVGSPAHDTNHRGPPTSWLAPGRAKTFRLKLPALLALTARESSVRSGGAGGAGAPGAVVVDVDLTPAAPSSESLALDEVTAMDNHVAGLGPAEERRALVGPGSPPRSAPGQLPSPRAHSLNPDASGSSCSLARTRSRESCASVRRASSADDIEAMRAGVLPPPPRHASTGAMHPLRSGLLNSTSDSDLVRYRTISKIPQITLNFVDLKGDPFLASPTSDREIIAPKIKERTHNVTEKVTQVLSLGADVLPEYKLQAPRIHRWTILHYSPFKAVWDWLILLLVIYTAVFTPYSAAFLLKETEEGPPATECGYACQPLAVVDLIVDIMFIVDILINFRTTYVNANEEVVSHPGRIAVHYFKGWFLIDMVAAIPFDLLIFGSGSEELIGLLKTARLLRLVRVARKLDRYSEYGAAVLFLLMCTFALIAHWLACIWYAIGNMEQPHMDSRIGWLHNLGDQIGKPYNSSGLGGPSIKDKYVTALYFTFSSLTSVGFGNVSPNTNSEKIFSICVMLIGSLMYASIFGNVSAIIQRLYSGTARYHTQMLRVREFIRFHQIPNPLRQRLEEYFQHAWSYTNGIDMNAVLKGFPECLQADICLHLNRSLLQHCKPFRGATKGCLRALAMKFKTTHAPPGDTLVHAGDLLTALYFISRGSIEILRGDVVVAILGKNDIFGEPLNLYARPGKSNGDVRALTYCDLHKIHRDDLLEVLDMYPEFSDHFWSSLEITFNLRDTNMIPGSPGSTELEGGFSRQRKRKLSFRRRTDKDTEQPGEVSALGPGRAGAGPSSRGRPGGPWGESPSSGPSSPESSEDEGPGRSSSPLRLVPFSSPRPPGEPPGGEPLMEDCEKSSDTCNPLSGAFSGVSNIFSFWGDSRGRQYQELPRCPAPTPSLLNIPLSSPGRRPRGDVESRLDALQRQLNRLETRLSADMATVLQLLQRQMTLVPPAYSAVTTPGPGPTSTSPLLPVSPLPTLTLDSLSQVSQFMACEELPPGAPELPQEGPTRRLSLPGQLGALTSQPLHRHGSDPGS
Data set [19] in a line: Half life in human. The format is ADME, organism-based. Particulars: in vivo.
Data set [20] deals with Rattus norvegicus. The data set is described as §2. It counts as ADME, organism-based. Further details: dose 1 mg/kg, route intravenous. Particulars: in vivo. Summed up:
as §1

For data set [21], the system named is Rattus norvegicus. The data set is described as §3. It counts as ADME, organism-based. Also on record: dose 1 mg/kg, route intravenous. Particulars: in vivo. In short, it runs like this: as §1

The source made the active and inactive calls. No cut-off for these calls is given here.

The term IC50 denotes the concentration needed to halve the response being measured. With `C[C@H](Cc1ccccc1)n1c(-c2ncccc2O)nc2ccnc(C(F)(F)F)c2c1=O`, in data set [1], the IC50 turned out to be 22 nM.

The Cmax is the peak of the concentration-time curve. The Tmax is the time at which the peak concentration occurs. A word on the clearance: it is a measure of how efficiently the substance is removed, as volume per time. For orientation: AUC means the area under the concentration-time curve, a measure of exposure. Read a high AUC as high exposure. With `C[C@H](Cc1ccccc1)n1c(-c2ccccc2O)nc2ccnc(C(F)(F)F)c2c1=O`, the IC50 in data set [1] worked out at 41 nM. The results for the Cmax in [2] and in [3] were 125 ng/mL and 350 ng/mL, respectively. For the same compound, the time of peak concentration (Tmax) in data set [4] amounted to 30 min. Also, the clearance in data set [5] was 32.2 mL/min/kg; in data set [10] it was 7.8 mL/min/kg. In addition, the Vd in [6] amounted to 1.4 L/kg. For the same compound, the half-life in [7] was 36 min. Further, the Ratio in data set [8] came out at 4; in [16] it was 7. In addition, in [9], the area under the curve (AUC) amounted to 518 ng·h/mL. Besides, the Activity in [11] was found to be 921 pg/mL; in data set [12] it was 620 pg/mL. For the same compound, the result in data set [13] and in data set [14] was Active. Further, in [15], the outcome was inactive.

For the compound `O=c1c2c(C(F)(F)F)nccc2nc(-c2cscn2)n1CCc1ccccc1`, the IC50 in data set [1] was found to be 656 nM.

`O=c1c2c(C(F)(F)F)nccc2nc(-c2ncccc2O)n1CCC1CCCCC1`: the IC50 in data set [1] was determined as 36 nM. In data set [5], this compound displayed a clearance of 35.9 mL/min/kg. Further, the Vd in [6] was found to be 3.2 L/kg. In addition, the half-life in [7] is 37.2 min. The compound also had an AUC in [9] of 490 ng·h/mL.

For the compound `C[C@H](Cc1ccccc1)n1c(-c2ccccc2Cl)nc2ccnc(C(F)(F)F)c2c1=O`, in data set [1], the half-inhibitory concentration (IC50) is 152 nM.

Turning to `O=c1c2c(C(F)(F)F)nccc2nc(-c2cccc(F)c2O)n1CCc1ccccc1`, the concentration for half-maximal inhibition (IC50) in data set [1] came to 610 nM.

With `Cc1cccnc1-c1nc2ccnc(C(F)(F)F)c2c(=O)n1[C@H](C)Cc1ccccc1`, the half-inhibitory concentration (IC50) in data set [1] came out at 226 nM.

As to `O=c1c2c(C(F)(F)F)nccc2nc(-c2ncccc2O)n1CCc1ccccc1F`, in [1], the IC50 came out at 151 nM.

For `C[C@@H](Cc1ccccc1)n1c(-c2ccccc2O)nc2ccnc(C(F)(F)F)c2c1=O`, the IC50 in [1] came to 158 nM.

`COc1ccccc1CCn1c(-c2ncccc2O)nc2ccnc(C(F)(F)F)c2c1=O`: the IC50 in [1] stood at 76 nM.

`C[C@H](Cc1ccccc1)n1c(-c2cscn2)nc2ccnc(C(F)(F)F)c2c1=O`: the concentration for half-maximal inhibition (IC50) in data set [1] was 216 nM.

Regarding `C[C@H](Cc1ccc(F)c(F)c1)n1c(-c2ncccc2O)nc2ccnc(C(F)(F)F)c2c1=O`, the concentration for half-maximal inhibition (IC50) in data set [1] is 8 nM. Moreover, the maximum concentration (Cmax) in data set [2] turned out to be 133 ng/mL; in data set [3], 165 ng/mL. In addition, in [4], the Tmax worked out at 18 min. Moreover, the clearance in data set [5] is 46.5 mL/min/kg. The Vd in data set [6] amounted to 8.6 L/kg. Also, the half-life in data set [7] is 234 min. This compound also registered an area under the curve (AUC) in data set [9] of 364 ng·h/mL. Moreover, the Activity in data set [11] stood at 1303 pg/mL; in data set [12], 599 pg/mL. Also, the “fold change (FC)” value in data set [17] is reported as 10. The outcome in data set [13] and in data set [14] was Active. Moreover, in data set [15], the outcome was inactive.

Take `Cc1nccc2nc(-c3ccccc3O)n(CCc3ccccc3)c(=O)c12`: the half-inhibitory concentration (IC50) in data set [1] worked out at 2990 nM.

For the compound `CC(C)(Cc1ccc2ccccc2c1)NC[C@@H](O)COc1cccc(Cl)c1C#N`, the result in data set [18] was Active. In addition, the half-life in data set [19] is 480 min.

With `O=c1c2c(OC3CCC3)nccc2nc(-c2ccccc2O)n1CCc1ccccc1`, the IC50 in data set [1] came to 435 nM.

Turning to `O=c1c2c(Cl)nccc2nc(-c2ccccc2O)n1CCc1ccccc1`, in [1], the IC50 came to 106 nM.

Consider `O=c1c2c(C(F)(F)F)nccc2nc(-c2ccccc2O)n1CCc1ccccc1`, for which the IC50 in data set [1] was found to be 50 nM.

By Vdss is commonly meant the apparent volume that relates the amount in the body to the concentration in plasma or blood. As for `C[C@H](Cc1ccccc1)n1c(-c2ncccc2C(F)(F)F)nc2ccnc(C(F)(F)F)c2c1=O`, in data set [1], the IC50 was 64 nM. The Cmax in [2] was 100 ng/mL; in [3] it was 450 ng/mL. Further, the Tmax in [4] is 78 min. This compound also displayed a Vdss in [20] of 2.9 L/kg. For the same compound, in data set [21], the “beta t1/2” value was found to be 48 min. In data set [9], this compound registered an AUC of 1200 ng·h/mL.

Regarding `O=c1c2c(C(F)(F)F)nccc2nc(-c2ccccc2O)n1CCc1ccccc1F`, in data set [1], the IC50 was determined as 132 nM.

As for `O=c1c2c(C(F)(F)F)nccc2nc(-c2ccccc2Cl)n1CCc1ccccc1`, the IC50 in data set [1] is 1070 nM.

`CC(=O)Nc1cccnc1-c1nc2ccnc(C(F)(F)F)c2c(=O)n1[C@H](C)Cc1ccccc1`: the half-maximal inhibitory concentration (IC50) in [1] came to 19 nM.

Consider `C[C@H](Cc1ccccc1)n1c(-c2cccc(F)c2O)nc2ccnc(C(F)(F)F)c2c1=O`, for which, in data set [1], the IC50 was found to be 25 nM. In data set [5], this compound returned a clearance of 31.6 mL/min/kg. In addition, in data set [6], the Vd was 3.6 L/kg. Further, in [7], the half-life was 91.8 min. Also, the AUC in [9] is 528 ng·h/mL.

As to `O=c1c2c(N3CCCC3)nccc2nc(-c2ccccc2O)n1CCc1ccccc1`, in [1], the IC50 is 5320 nM.

Regarding `CC(C)Oc1nccc2nc(-c3ccccc3O)n(CCc3ccccc3)c(=O)c12`, in [1], the IC50 amounted to 224 nM.

Consider `C[C@H](Cc1ccccc1)n1c(-c2ncccc2Cl)nc2ccnc(C(F)(F)F)c2c1=O`, for which the IC50 in data set [1] was 79 nM. Also, the volume of distribution (Vdss) in [20] was determined as 6 L/kg. Further, the “beta t1/2” value in data set [21] was determined as 57 min. The AUC in data set [9] stood at 810 ng·h/mL.

Values taken from ChEMBL document CHEMBL1153504, “Short-acting 5-(trifluoromethyl)pyrido[4,3-d]pyrimidin-4(3H)-one derivatives as orally-active calcium-sensing receptor antagonists” (Bioorg Med Chem Lett, 2009).
